Assay [1] is filed under the species Mus musculus. Kind of assay: Antiautoimmune disease activity in wild type C57BL/6 mouse experimental autoimmune encephalitis model assessed as reduction in disease pathogenicity at 2 ug, […] as single dose measured up to 30 days. The class given is functional, organism-based. The method, boiled down:
(§1)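 Wild-type B6 mice received 2D2 TCR-transgenic lymphocytes containing 1 × 10^6 Va3.2+Vβ11+ CD4+ T cells via the tail vein. After 24 h, mice were immunized sc in each flank with 200 μg MOG35−55 in incomplete Freund's adjuvant with 200 μg M. tuberculosis. Pertussis toxin was given ip on day 0 and day 2. A single 2 μg dose was mixed into the antigen emulsion at immunization. EAE clinical score was followed; n = 8/group from two experiments, mean ± SEM.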

For assay [2], the system named is Mus musculus. Kind of assay: In vivo immunomodulatory activity in wild type C57BL/6 mouse assessed as IL-4 level in serum at 2 ug, iv administered as single dose measured at >2 hrs. It is filed as functional, organism-based. In a few lines: (§2)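 Mice were given a single intravenous injection of 2 μg glycolipid, and serum was collected at set times after injection. Serum cytokines were measured by sandwich ELISA: plates coated with anti-cytokine antibody and blocked with 1% BSA, serum incubated overnight at 4 °C, then biotinylated antibody, streptavidin-HRP and TMB, with absorbance read at 450 nm.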

In assay [3] the test system is Mus musculus. Kind of assay: Immunomodulatory activity in PMA- and ionomycin-stimulated wild type C57BL/6 mouse HMNC cells assessed as reduction in IL-17 cytokine in cell culture supernatant at 2 ug, ip administered as single dose measured 22 days post immunization by ELISA relative to vehicle-treated control. The class given is functional, organism-based. The method, boiled down:
(§3)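 Spinal cord mononuclear cells were isolated at day 22 by Percoll gradient and restimulated 4 h with PMA 50 ng/mL plus ionomycin 1 μg/mL. Supernatant cytokines were measured by sandwich ELISA using capture antibody, biotinylated detection antibody, streptavidin-HRP and TMB. Data are mean ± SD of individual mice, n = 3−4/group.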
On the technique in general: ELISA stands for enzyme-linked immunosorbent assay.

In assay [4] the test system is Mus musculus. As to the kind of experiment: In vivo immunomodulatory activity in wild type C57BL/6 mouse assessed as decrease in IFN-gamma level in serum at 2 ug, iv administered as single dose measured after 12 to 24 hrs. The class given is functional, organism-based. The method, boiled down:
as §2

Assay [5] has as its system Mus musculus. Kind of assay: Immunomodulatory activity in PMA- and ionomycin-stimulated wild type C57BL/6 mouse HMNC cells assessed as inhibition of Th1 differentiation of MOG-specific CD4+ T cells at 2 ug, ip administered as single dose measured 22 days post immunization by brefeldin A staining-based flow cytometric analysis. It is filed as functional, organism-based. In a few lines:
(§4)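 At 22 days post-immunization, mice were perfused with cold PBS. Lumbar spinal cord was minced, digested and homogenized, and mononuclear cells were taken from the 30−70% Percoll interface. Cells were restimulated 4 h with PMA 50 ng/mL and ionomycin 1 μg/mL, with brefeldin A 1 μg/mL for the last 2 h. Cells were surface-stained, fixed in 4% PFA, permeabilized with Triton buffer, stained for CD4, IL-17 and IFN-γ, and analyzed by flow cytometry.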

In assay [6] the test system is Mus musculus. As to the kind of experiment: Immunomodulatory activity in PMA- and ionomycin-stimulated wild type C57BL/6 mouse HMNC cells assessed as reduction in IFN-gamma cytokine in cell culture supernatant at 2 ug, ip administered as single dose measured 22 days post immunization by ELISA relative to vehicle-treated control. It is filed as functional, organism-based. The method, boiled down:
as §3

The species named for assay [7] is Mus musculus. As to the kind of experiment: Antiautoimmune disease activity in wild type C57BL/6 mouse experimental autoimmune encephalitis model assessed as delay in disease onset at 2 ug, […] as single dose measured up to 30 days. It is filed as functional, organism-based. The method, boiled down:
as §1

Assay [8] concerns Mus musculus. Kind of assay: Immunomodulatory activity in PMA- and ionomycin-stimulated wild type C57BL/6 mouse HMNC cells assessed as inhibition of Th17 differentiation of MOG-specific CD4+ T cells at 2 ug, ip administered as single dose measured 22 days post immunization by brefeldin A staining-based flow cytometric analysis. The class given is functional, organism-based. In a few lines: as §4

In assay [9] the test system is Mus musculus. Kind of assay: In vivo immunomodulatory activity in wild type C57BL/6 mouse assessed as IL-4 level in serum at 2 ug, iv administered as single dose measured at 2 hrs. It is filed as functional, organism-based. In a few lines: as §2
In assay [10] the test system is HMNC. As to the kind of experiment: Immunomodulatory activity in wild type C57BL/6 mouse HMNC cells assessed as reduction in IL-17 secretion at 25 nM after 72 hrs by ELISA. The class given is functional, cell-based. In a few lines:
(§5)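 Hepatic mononuclear cells from C57BL/6 mice were isolated on Percoll and grown in RPMI-1640 with 10% FBS, L-glutamine and 2-mercaptoethanol. Cells (2 × 10^5) were stimulated 72 h with 25 nM glycolipid. Supernatant cytokines were measured by sandwich ELISA: overnight 4 °C sample incubation, biotinylated antibody, streptavidin-HRP, TMB, A450. Assays were run in triplicate and repeated 2−3 times; mean ± SD.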

Assay [11] deals with HMNC. As to the kind of experiment: Immunomodulatory activity in wild type C57BL/6 mouse HMNC cells assessed as reduction in IFN-gamma secretion at 25 nM after 72 hrs by ELISA. The class given is functional, cell-based. In a few lines: as §5
Assay [12] has as its system HMNC. As to the kind of experiment: Immunomodulatory activity in wild type C57BL/6 mouse HMNC cells assessed as increase in IL-4 secretion at 25 nM after 72 hrs by ELISA. It is filed as functional, cell-based. The method, boiled down: as §5
Assay [13] has as its system Mus musculus. As to the kind of experiment: Antiautoimmune disease activity in wild type C57BL/6 mouse experimental autoimmune encephalitis model assessed as reduction in mononuclear cells infiltration into white matter at 2 ug, ip administered as single dose measured on day 18 post immunization by H & E staining-based analysis relative to vehicle-treated control. It is filed as functional, organism-based.

Assay [14] concerns Mus musculus. As to the kind of experiment: In vivo immunomodulatory activity in wild type C57BL/6 mouse assessed as decrease in IL-17 level in serum at 2 ug, iv administered as single dose measured at 12 to 24 hrs. The class given is functional, organism-based. In a few lines:
as §2

The source made the active and inactive calls. The calls are words filed in the database; no cut-off is given here.

For the compound `CCCCCCCCCCCCCCCCCCCCCCCCCC(=O)N[C@@H](CO[C@H]1O[C@H](CO)[C@H](O)[C@H](O)[C@H]1O)[C@H](O)[C@H](O)CCCCCCCCCCCCCC`, the result in the assay listed under Mus musculus [1] and in the assay on Mus musculus [9] was Active. Moreover, the outcome in the assay on Mus musculus [2], in the assay with Mus musculus [3], in the assay on Mus musculus [4], with Mus musculus [5], in the assay on Mus musculus [6] and in the assay filed under Mus musculus [7] was inactive. Besides, the outcome in the assay on Mus musculus [8] was inactive.

With `CCCCCCCCCCCCCCCCCCCCCCCCCC(=O)N[C@@H](CO[C@H]1O[C@H](CO)[C@H](O)[C@H](O)[C@H]1O)[C@H](O)[C@H](O)c1cnn(CCCCCCCc2ccccc2)c1`, the outcome with HMNC [10], in the assay with HMNC [11] and in the assay on HMNC [12] was Active.

As to `CCCCCCCCCCCCCCCCCCCCCCCCCC(=O)N[C@@H](CO[C@H]1O[C@H](CO)[C@H](O)[C@H](O)[C@H]1O)[C@H](O)[C@H](O)c1cnn(CCCCCCc2ccc(C)cc2)c1`, the result with HMNC [10], in the assay on HMNC [11] and with HMNC [12] was Active.

In the case of `CCCCCCCCCCCCCCCCCCCCCCCCCC(=O)N[C@@H](CO[C@H]1O[C@H](CO)[C@H](O)[C@H](O)[C@H]1O)[C@H](O)[C@H](O)c1cnn(CCCc2ccc(CCCC)cc2)c1`, the outcome in the assay listed under Mus musculus [1], in the assay on Mus musculus [3], with HMNC [10], in the assay on Mus musculus [5], in the assay with Mus musculus [6] and in the assay with HMNC [11] was Active. Besides, the result in the assay filed under Mus musculus [7], in the assay with HMNC [12], in the assay on Mus musculus [13], in the assay with Mus musculus [14], in the assay with Mus musculus [8] and with Mus musculus [9] was Active. The outcome with Mus musculus [2] and in the assay on Mus musculus [4] was inactive.

Turning to `CCCCCCCCCCCCCCCCCCCCCCCCCC(=O)N[C@@H](CO[C@H]1O[C@H](CO)[C@H](O)[C@H](O)[C@H]1O)[C@H](O)[C@H](O)c1cnn(Cc2ccc(CCCCCC)cc2)c1`, the outcome with HMNC [10], in the assay with HMNC [11] and with HMNC [12] was Active.

For `CCCCCCCCCCCCCCCCCCCCCCCCCC(=O)N[C@@H](CO[C@H]1O[C@H](CO)[C@H](O)[C@H](O)[C@H]1O)[C@H](O)[C@H](O)c1cnn(CCc2ccc(CCCCC)cc2)c1`, the outcome with HMNC [10], with HMNC [11] and with HMNC [12] was inactive.

On to `CCCCCCCCCCCCCCCCCCCCCCCCCC(=O)N[C@@H](CO[C@H]1O[C@H](CO)[C@H](O)[C@H](O)[C@H]1O)[C@H](O)[C@H](O)c1cnn(CCCCc2ccc(CCC)cc2)c1`, for which the result in the assay with HMNC [10], in the assay on HMNC [11] and in the assay with HMNC [12] was Active.

As to `CCCCCCCCCCCCCCCCCCCCCCCCCC(=O)N[C@@H](CO[C@H]1O[C@H](CO)[C@H](O)[C@H](O)[C@H]1O)[C@H](O)[C@H](O)c1cnn(CCCCCc2ccc(CC)cc2)c1`, the result in the assay with HMNC [10], with HMNC [11] and in the assay on HMNC [12] was Active.

Values taken from ChEMBL document CHEMBL2429747, “Synthesis and biological evaluation of α-galactosylceramide analogues with heteroaromatic rings and varying positions of a phenyl group in the sphingosine backbone” (J Med Chem, 2013).
